Reference: PMC13170702 (Nuclear medicine and biology, 2025)
Where two headings read alike, the source gives them in different places.

Columns and labels:
[1] = whole-body PET-MR biodistribution and TIAC determination; assay type: in vivo, human
Method in brief: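 Tracer 70.3–355 MBq was given as an i.v. bolus; whole-body PET-MR used 6 bed positions. WB1–WB5 ran 0–34 min (1 min/bed), WB6–7 35–60 min (2 min/bed), WB8 80–104 min and WB9 180–214 min (4 min/bed). Voiding and water were allowed in breaks. SUV was read from AMIDE VOIs at early times (<1 h). Decay-corrected %IA per organ VOI over time was fitted by the exponential model (OLINDA/EXM 1.1) for TIACs.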

[2] = i.v., low molar activity tracer, PET-CT; cited from earlier work
[3] = i.v., low molar activity tracer, PET-CT; cited from earlier work; remark: listed apart in the source

What does the source list for COC(=O)[C@@H](N)CC(=O)Nc1ccc2c(c1)Cc1cc([18F])ccc1-2 [[^18F]RP-115, methyl N^4-(7-[^18F]fluoro-9H-fluoren-2-yl)asparaginate]?
SUV, brain and spinal tissues ([1]; 27–34 min after injection): > 1; SUV, major organs, CNS and peripheral tissues ([1]; 27–34 min after injection): > 1; TIAC, Brain ([1]; F1 (189 MBq)): 0.084 MBq-h/MBq; TIAC, Gallbladder wall ([1]; F1 (189 MBq)): 0.0031 MBq-h/MBq; TIAC, Heart contents ([1]; F1 (189 MBq)): 0.00463 MBq-h/MBq; TIAC, Heart wall ([1]; F1 (189 MBq)): 0.0155 MBq-h/MBq; TIAC, Kidneys ([1]; F1 (189 MBq)): 0.25 MBq-h/MBq; TIAC, Liver ([1]; F1 (189 MBq)): 0.209 MBq-h/MBq; TIAC, Lungs ([1]; F1 (189 MBq)): 0.274 MBq-h/MBq; TIAC, Pancreas ([1]; F1 (189 MBq)): 0.00899 MBq-h/MBq; TIAC, Remainder ([1]; F1 (189 MBq)): 1.28 MBq-h/MBq; TIAC, Small intestine ([1]; F1 (189 MBq)): 0.0843 MBq-h/MBq; TIAC, Spleen ([1]; F1 (189 MBq)): 0.0284 MBq-h/MBq; TIAC, Thymus ([1]; F1 (189 MBq)): 0.00372 MBq-h/MBq; TIAC, Thyroid ([1]; F1 (189 MBq)): 0.00052 MBq-h/MBq; TIAC, Urinary bladder contents ([1]; F1 (189 MBq)): 0.138 MBq-h/MBq; TIAC, Uterus/Uterine wall ([1]; F1 (189 MBq)): 0.00432 MBq-h/MBq; TIAC, Brain ([1]; F2, no voiding (355 MBq)): 0.075 MBq-h/MBq; TIAC, Gallbladder wall ([1]; F2, no voiding (355 MBq)): 0.00204 MBq-h/MBq; TIAC, Heart contents ([1]; F2, no voiding (355 MBq)): 0.00054 MBq-h/MBq; TIAC, Heart wall ([1]; F2, no voiding (355 MBq)): 0.0118 MBq-h/MBq; TIAC, Kidneys ([1]; F2, no voiding (355 MBq)): 0.391 MBq-h/MBq; TIAC, Liver ([1]; F2, no voiding (355 MBq)): 0.202 MBq-h/MBq; TIAC, Lungs ([1]; F2, no voiding (355 MBq)): 0.31 MBq-h/MBq; TIAC, Pancreas ([1]; F2, no voiding (355 MBq)): 0.00377 MBq-h/MBq; TIAC, Small intestine ([1]; F2, no voiding (355 MBq)): 0.0474 MBq-h/MBq; TIAC, Spleen ([1]; F2, no voiding (355 MBq)): 0.00188 MBq-h/MBq; TIAC, Thymus ([1]; F2, no voiding (355 MBq)): 0.00178 MBq-h/MBq; TIAC, Thyroid ([1]; F2, no voiding (355 MBq)): 0.0047 MBq-h/MBq; TIAC, Urinary bladder contents ([1]; F2, no voiding (355 MBq)): 0.127 MBq-h/MBq; TIAC, Uterus/Uterine wall ([1]; F2, no voiding (355 MBq)): 0.0564 MBq-h/MBq; TIAC, Brain ([1]; F3 (117 MBq)): 0.0606 MBq-h/MBq; TIAC, Gallbladder wall ([1]; F3 (117 MBq)): 0.00328 MBq-h/MBq; TIAC, Heart contents ([1]; F3 (117 MBq)): 0.00112 MBq-h/MBq; TIAC, Heart wall ([1]; F3 (117 MBq)): 0.0131 MBq-h/MBq; TIAC, Kidneys ([1]; F3 (117 MBq)): 0.266 MBq-h/MBq; TIAC, Liver ([1]; F3 (117 MBq)): 0.262 MBq-h/MBq; TIAC, Lungs ([1]; F3 (117 MBq)): 0.186 MBq-h/MBq; TIAC, Pancreas ([1]; F3 (117 MBq)): 0.00504 MBq-h/MBq; TIAC, Remainder ([1]; F3 (117 MBq)): 1.44 MBq-h/MBq; TIAC, Small intestine ([1]; F3 (117 MBq)): 0.0667 MBq-h/MBq; TIAC, Spleen ([1]; F3 (117 MBq)): 0.011 MBq-h/MBq; TIAC, Thymus ([1]; F3 (117 MBq)): 0.00146 MBq-h/MBq; TIAC, Thyroid ([1]; F3 (117 MBq)): 0.00131 MBq-h/MBq; TIAC, Urinary bladder contents ([1]; F3 (117 MBq)): 0.00659 MBq-h/MBq; TIAC, Uterus/Uterine wall ([1]; F3 (117 MBq)): 0.0115 MBq-h/MBq; TIAC, Brain ([1]; F4 (167 MBq)): 0.0781 MBq-h/MBq; TIAC, Gallbladder wall ([1]; F4 (167 MBq)): 0.00062 MBq-h/MBq; TIAC, Heart contents ([1]; F4 (167 MBq)): 0.0015 MBq-h/MBq; TIAC, Heart wall ([1]; F4 (167 MBq)): 0.0212 MBq-h/MBq; TIAC, Kidneys ([1]; F4 (167 MBq)): 0.245 MBq-h/MBq; TIAC, Liver ([1]; F4 (167 MBq)): 0.192 MBq-h/MBq; TIAC, Lungs ([1]; F4 (167 MBq)): 0.231 MBq-h/MBq; TIAC, Pancreas ([1]; F4 (167 MBq)): 0.0053 MBq-h/MBq; TIAC, Remainder ([1]; F4 (167 MBq)): 1.22 MBq-h/MBq; TIAC, Small intestine ([1]; F4 (167 MBq)): 0.126 MBq-h/MBq; TIAC, Spleen ([1]; F4 (167 MBq)): 0.0057 MBq-h/MBq; TIAC, Thymus ([1]; F4 (167 MBq)): 0.0021 MBq-h/MBq; TIAC, Thyroid ([1]; F4 (167 MBq)): 0.0009 MBq-h/MBq; TIAC, Urinary bladder contents ([1]; F4 (167 MBq)): 0.0319 MBq-h/MBq; TIAC, Uterus/Uterine wall ([1]; F4 (167 MBq)): 0.0133 MBq-h/MBq; TIAC, Brain ([1]; M1 (326 MBq)): 0.0947 MBq-h/MBq; TIAC, Gallbladder wall ([1]; M1 (326 MBq)): 0.00525 MBq-h/MBq; TIAC, Heart contents ([1]; M1 (326 MBq)): 0.00354 MBq-h/MBq; TIAC, Heart wall ([1]; M1 (326 MBq)): 0.0301 MBq-h/MBq; TIAC, Kidneys ([1]; M1 (326 MBq)): 0.351 MBq-h/MBq; TIAC, Liver ([1]; M1 (326 MBq)): 0.34 MBq-h/MBq; TIAC, Lungs ([1]; M1 (326 MBq)): 0.322 MBq-h/MBq; TIAC, Pancreas ([1]; M1 (326 MBq)): 0.0022 MBq-h/MBq; TIAC, Remainder ([1]; M1 (326 MBq)): 1.27 MBq-h/MBq; TIAC, Small intestine ([1]; M1 (326 MBq)): 0.161 MBq-h/MBq; TIAC, Spleen ([1]; M1 (326 MBq)): 0.0528 MBq-h/MBq; TIAC, Thymus ([1]; M1 (326 MBq)): 0.00576 MBq-h/MBq; TIAC, Thyroid ([1]; M1 (326 MBq)): 0.0007 MBq-h/MBq; TIAC, Urinary bladder contents ([1]; M1 (326 MBq)): 0.00668 MBq-h/MBq; TIAC, Brain ([1]; M2 (289 MBq)): 0.0531 MBq-h/MBq; TIAC, Gallbladder wall ([1]; M2 (289 MBq)): 0.0017 MBq-h/MBq; TIAC, Heart contents ([1]; M2 (289 MBq)): 0.0248 MBq-h/MBq; TIAC, Heart wall ([1]; M2 (289 MBq)): 0.202 MBq-h/MBq; TIAC, Kidneys ([1]; M2 (289 MBq)): 0.424 MBq-h/MBq; TIAC, Liver ([1]; M2 (289 MBq)): 0.19 MBq-h/MBq; TIAC, Lungs ([1]; M2 (289 MBq)): 0.0012 MBq-h/MBq; TIAC, Pancreas ([1]; M2 (289 MBq)): 0.111 MBq-h/MBq; TIAC, Remainder ([1]; M2 (289 MBq)): 1.37 MBq-h/MBq; TIAC, Small intestine ([1]; M2 (289 MBq)): 0.00196 MBq-h/MBq; TIAC, Spleen ([1]; M2 (289 MBq)): 0.0158 MBq-h/MBq; TIAC, Thymus ([1]; M2 (289 MBq)): 0.0013 MBq-h/MBq; TIAC, Thyroid ([1]; M2 (289 MBq)): 0.00039 MBq-h/MBq; TIAC, Urinary bladder contents ([1]; M2 (289 MBq)): 0.017 MBq-h/MBq; TIAC, Brain ([1]; M3 (70.3 MBq)): 0.0611 MBq-h/MBq; TIAC, Gallbladder wall ([1]; M3 (70.3 MBq)): 0.00199 MBq-h/MBq; TIAC, Heart contents ([1]; M3 (70.3 MBq)): 0.0027 MBq-h/MBq; TIAC, Heart wall ([1]; M3 (70.3 MBq)): 0.0297 MBq-h/MBq; TIAC, Kidneys ([1]; M3 (70.3 MBq)): 0.286 MBq-h/MBq; TIAC, Liver ([1]; M3 (70.3 MBq)): 0.249 MBq-h/MBq; TIAC, Lungs ([1]; M3 (70.3 MBq)): 0.298 MBq-h/MBq; TIAC, Pancreas ([1]; M3 (70.3 MBq)): 0.00353 MBq-h/MBq; TIAC, Remainder ([1]; M3 (70.3 MBq)): 1.29 MBq-h/MBq; TIAC, Small intestine ([1]; M3 (70.3 MBq)): 0.0651 MBq-h/MBq; TIAC, Spleen ([1]; M3 (70.3 MBq)): 0.0218 MBq-h/MBq; TIAC, Thymus ([1]; M3 (70.3 MBq)): 0.00217 MBq-h/MBq; TIAC, Thyroid ([1]; M3 (70.3 MBq)): 0.00057 MBq-h/MBq; TIAC, Urinary bladder contents ([1]; M3 (70.3 MBq)): 0.0429 MBq-h/MBq; TIAC, Brain ([1]; M4 (153 MBq)): 0.078 MBq-h/MBq; TIAC, Gallbladder wall ([1]; M4 (153 MBq)): 0.00356 MBq-h/MBq; TIAC, Heart contents ([1]; M4 (153 MBq)): 0.0033 MBq-h/MBq; TIAC, Heart wall ([1]; M4 (153 MBq)): 0.0276 MBq-h/MBq; TIAC, Kidneys ([1]; M4 (153 MBq)): 0.332 MBq-h/MBq; TIAC, Liver ([1]; M4 (153 MBq)): 0.229 MBq-h/MBq; TIAC, Lungs ([1]; M4 (153 MBq)): 0.214 MBq-h/MBq; TIAC, Pancreas ([1]; M4 (153 MBq)): 0.00723 MBq-h/MBq; TIAC, Remainder ([1]; M4 (153 MBq)): 1.39 MBq-h/MBq; TIAC, Small intestine ([1]; M4 (153 MBq)): 0.12 MBq-h/MBq; TIAC, Spleen ([1]; M4 (153 MBq)): 0.0354 MBq-h/MBq; TIAC, Thymus ([1]; M4 (153 MBq)): 0.00492 MBq-h/MBq; TIAC, Thyroid ([1]; M4 (153 MBq)): 0.00105 MBq-h/MBq; TIAC, Urinary bladder contents ([1]; M4 (153 MBq)): 0.0178 MBq-h/MBq; CNS activity uptake (SUV) [2]: > 1; CNS activity uptake (SUV) [3]: > 1
